According to ChEMBL document CHEMBL2146385, “Synthesis and antiviral evaluation of bis(POM) prodrugs of (E)-[4'-phosphono-but-2'-en-1'-yl]purine nucleosides” (Eur J Med Chem, 2012):
Activity calls are given as the source filed them. The rule behind the calls is not given here.

Key:
Human alphaherpesvirus 3 [1] = assay: Antiviral activity against VZV OKA expressing thymidine kinase infected in HEL cells assessed as inhibition of virus-induced cytopathogenicity after 3 days; format: functional, cell-based; conditions: Human alphaherpesvirus 3, strain Oka vaccine, 72 h
[2] = tested on: Vesicular stomatitis virus; assay: Antiviral activity against Vesicular stomatitis virus infected in MDCK assessed as inhibition of virus-induced cytopathicity after 3 days; format: functional, organism-based
[3] = tested on: Vesicular stomatitis virus; assay: Antiviral activity against Vesicular stomatitis virus infected in human HeLa assessed as inhibition of virus-induced cytopathicity after 3 days; format: functional, organism-based
Influenza B virus = assay: Antiviral activity against Influenza B virus infected in MDCK assessed as inhibition of virus-induced cytopathicity after 3 days; format: functional, organism-based
Punta Toro virus = assay: Antiviral activity against Punta Toro virus infected in african green monkey Vero assessed as inhibition of virus-induced cytopathicity after 3 days; format: functional, organism-based
Outline: (§1)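 Confluent cell monolayers infected with 100 CCID50 of virus in the presence of test compound at 100, 20,... μM. Cytopathicity was scored once it was complete in untreated infected controls.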

[4] = tested on: Mammalian orthoreovirus 1; assay: Antiviral activity against Reovirus-1 infected in african green monkey Vero assessed as inhibition of virus-induced cytopathicity after 3 days; format: functional, organism-based; outline: as §1
Coxsackievirus B4 = assay: Antiviral activity against Coxsackievirus B4 infected in human HeLa assessed as inhibition of virus-induced cytopathicity after 3 days; format: functional, organism-based; outline: as §1
Human alphaherpesvirus 1 [5] = assay: Antiviral activity against acyclovir-resistant thymidine kinase deficient HSV1 KOS infected in HEL assessed as inhibition of virus-induced cytopathicity after 3 days; format: functional, organism-based; conditions: Human alphaherpesvirus 1, KOS, 72 h
Influenza A virus [6] = assay: Antiviral activity against Influenza A virus H1N1 infected in MDCK assessed as inhibition of virus-induced cytopathicity after 3 days; format: functional, organism-based
Human respirovirus 3 = assay: Antiviral activity against Parainfluenza-3 virus infected in african green monkey Vero assessed as inhibition of virus-induced cytopathicity after 3 days; format: functional, organism-based; outline: as §1
Influenza A virus [7] = assay: Antiviral activity against Influenza A virus H3N2 infected in MDCK assessed as inhibition of virus-induced cytopathicity after 3 days; format: functional, organism-based
Sindbis virus = assay: Antiviral activity against Sindbis virus infected in african green monkey Vero assessed as inhibition of virus-induced cytopathicity after 3 days; format: functional, organism-based; outline: as §1
Human alphaherpesvirus 2 = assay: Antiviral activity against HSV2 G infected in HEL assessed as inhibition of virus-induced cytopathicity after 3 days; format: functional, organism-based; conditions: Human alphaherpesvirus 2, strain G, 72 h; outline: as §1
Human alphaherpesvirus 3 [8] = assay: Antiviral activity against thymidine kinase-deficient VZV 07/1 infected in human HEL cells assessed as reduction of virus-induced cytopathogenicity after 3 days; format: functional, organism-based; conditions: Human alphaherpesvirus 3, 07/1, HEL, 72 h
[9] = Cytotoxicity against HEL assessed as minimum compound concentration causes microscopically detectable alteration of cell morphology after 3 days; format: cell-based; conditions: human, HEL cells
[10] = tested on: Respiratory syncytial virus; assay: Antiviral activity against Respiratory syncytial virus infected in human HeLa assessed as inhibition of virus-induced cytopathicity after 3 days; format: functional, organism-based; outline: as §1
Human alphaherpesvirus 1 [11] = assay: Antiviral activity against HSV1 KOS infected in HEL assessed as inhibition of virus-induced cytopathicity after 3 days; format: functional, organism-based; conditions: Human alphaherpesvirus 1, KOS, 72 h
Vaccinia virus = assay: Antiviral activity against Vaccinia virus infected in HEL assessed as inhibition of virus-induced cytopathicity after 3 days; format: functional, organism-based; conditions: Orthopoxvirus vaccinia, 72 h
[12] = Cytotoxicity against HEL after 3 days; format: cell-based; conditions: human, HEL cells
Outline: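 HEL cells were seeded at 5×10^3 cells/well and allowed to grow for 24 h, then given medium with varying compound concentrations. After 3 days at 37 °C, cells were counted with a Coulter counter.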

Compound | EC50 (Human alphaherpesvirus 3 [1]) | Activity [2] | Activity [3] | Activity (Influenza B virus) | Activity (Punta Toro virus) | Activity [4] | Activity (Coxsackievirus B4) | EC50 (Human alphaherpesvirus 1 [5]) | Activity (Influenza A virus [6]) | Activity (Human respirovirus 3) | Activity (Influenza A virus [7]) | Activity (Sindbis virus) | EC50 (Human alphaherpesvirus 2) | EC50 (Human alphaherpesvirus 3 [8]) | MCC at 72 h [9] | Activity [10] | EC50 (Human alphaherpesvirus 1 [11]) | EC50 (Vaccinia virus) | CC50 at 72 h [12]
CC(C)(C)C(=O)OCOP(=O)(C/C=C/Cn1cnc2c(=O)n3cc[nH]c3nc21)OCOC(=O)C(C)(C)C | 17.3 µM | inactive | inactive | inactive | inactive | inactive | inactive | > 100 µM | inactive | inactive | inactive | inactive | > 100 µM | 40.7 µM | > 100 µM | inactive | > 100 µM | > 100 µM | 
Nc1nc2c(ncn2COCCO)c(=O)[nH]1 [ACYCLOVIR] |  |  |  |  |  |  |  |  |  |  |  |  |  |  | > 100 µM |  |  | > 250 µM | 134 µM
CC(C)(C)C(=O)OCOP(=O)(C/C=C/Cn1cnc2c(=O)[nH]cnc21)OCOC(=O)C(C)(C)C | > 100 µM | inactive | inactive | inactive | inactive | inactive | inactive | > 100 µM | inactive | inactive | inactive | inactive | > 100 µM | > 20 µM | > 100 µM | inactive | > 100 µM | > 100 µM | 51.9 µM
CCCCNc1nc(N)nc2c1ncn2C/C=C/CP(=O)(OCOC(=O)C(C)(C)C)OCOC(=O)C(C)(C)C | 32.4 µM | inactive | inactive | inactive | inactive | inactive | inactive | > 100 µM | inactive | inactive | inactive | inactive | > 100 µM | 43.6 µM | > 100 µM | inactive | > 100 µM | > 100 µM | 60 µM
CC(C)(C)C(=O)OCOP(=O)(C/C=C/Cn1cnc2c(NC3CC3)nc(N)nc21)OCOC(=O)C(C)(C)C | 0.8 µM | inactive | inactive | inactive | inactive | inactive | inactive | 16.3 µM | inactive | inactive | inactive | inactive | 7.2 µM | 0.8 µM | > 100 µM | inactive | 16.3 µM | 20 µM | 2.3 µM
Nc1ccn(C[C@@H](CO)OCP(=O)(O)O)c(=O)n1 [CIDOFOVIR] |  |  |  |  |  |  |  |  |  |  |  |  | 1 µM |  |  |  | 1.2 µM | 10 µM | 
O=c1[nH]c(=O)n([C@H]2C[C@H](O)[C@@H](CO)O2)cc1/C=C/Br [BRIVUDINE] |  |  |  |  |  |  |  |  |  |  |  |  | 50 µM |  | > 100 µM |  | 0.08 µM | 5 µM | 
